This is an account of results in ChEMBL document CHEMBL5029184, “Colloidal Aggregators in Biochemical SARS-CoV-2 Repurposing Screens” (J Med Chem, 2021).

A short description of experiment [1]: Inhibition of SARS-COV2 N-terminal MBP-tagged 3CL protease using DABCYL-KTSAVLQSGFRKME-EDANS as substrate measured upto 30 mins by FRET assay. Also on record: species or system Severe acute respiratory syndrome coronavirus 2.
The species entered for experiment [2] is Sus scrofa. Kind of experiment: Inhibition of porcine heart malate dehydrogenase assessed as reduction in enzyme inhibition at 3 times IC50 preincubated for 5 min followed by nicotinamide adenine dinucleotide addition and monitered for 90 sec in presence of 0.01% Triton-X100 by spectrophotometric method relative to control. It counts as tissue-based. Also on record: scale not given: the % may be the effect or the level left. The procedure, abridged: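 After a 5 min room-temperature incubation, the rate was read over 90 s and compared with the negative control. The value is the percent change in inhibition with detergent; triplicate.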

Experiment [3] is described as follows: Inhibition of porcine heart malate dehydrogenase preincubated for 5 min followed by nicotinamide adenine dinucleotide addition and monitered for 90 sec by spectrophotometric method. It is filed as tissue-based, Sus scrofa. The procedure, abridged: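 Porcine heart MDH was used at 2 nM final in 50 mM KPi pH 7 at room temperature. Compound was added from 100× DMSO stock (1% DMSO final) and incubated 5 min. Reactions were followed 90 s spectrophotometrically, with initial rates divided by the negative-control rate. Concentration–response used three replicates per concentration to give IC50 and Hill slope.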

The species entered for experiment [4] is Sus scrofa. Briefly: Inhibition of porcine heart malate dehydrogenase assessed as critical aggregation concentration preincubated for 5 min followed by nicotinamide adenine dinucleotide addition and monitered for 90 sec by spectrophotometric method. It is filed as tissue-based.
The nature of experiment [5]: Inhibition of SARS CoV2 C-terminal His6-tagged 3CL protease (3264 to 3569 residues) expressed in Escherichia coli BL21 DE3 using rr-K(MCA)-ATLQAIAS-K(DNP)-COOH preincubated for 1 hr followed by substrate addition and measured after 1 hr in presence of 0.05% Tween-20. Also on record: species or system Severe acute respiratory syndrome coronavirus 2. In short, it runs like this:
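Purified recombinant 3CL-Pro at 50 nM final with quenched fluorogenic peptide at 10 μM final (KM), in 20 mM Tris, 150 mM NaCl, 1 mM EDTA, 1 mM DTT, 0.05% Tween-20, pH 7.4. Drug and enzyme were preincubated 1 h at 37 °C, then substrate was added and fluorescence followed 1 h.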

Experiment [6] in a line: Inhibition of SARS-Cov2 N-terminal full-length MBP-tagged 3CL protease expressed in Escherichia coli using DABCYL-KTSAVLQSGFRKME-EDANS as substrate preincubated for 30 mins followed by substrate addition and measured after 3 hrs by fluorescence assay. Also on record: species or system Severe acute respiratory syndrome coronavirus 2.
A short description of experiment [7]: Inhibition of SARS-COV2 main protease. Also on record: species or system Severe acute respiratory syndrome coronavirus 2.
The target in experiment [8] is T1, Angiotensin-converting enzyme 2 (Homo sapiens, UniProt Q9BYF1). Kind of experiment: Inhibition of recombinant SARS-COV2 His-tagged S-RBD binding to recombinant human ACE2 expressed in HEK293T cells incubated for 0.5 hrs by alpha screen assay. It is filed as cell-based.
Experiment [9] deals with T1, Angiotensin-converting enzyme 2. Briefly: Inhibition of recombinant human ACE2 using MCA-Tyr-Val-Ala-Asp-Ala-Pro-Lys(DNP)-OH as substrate preincubated for 15 mins followed by substrate addition and measured upto 15 mins by fluorescence assay.

T1 sequence (Q9BYF1 whole entry): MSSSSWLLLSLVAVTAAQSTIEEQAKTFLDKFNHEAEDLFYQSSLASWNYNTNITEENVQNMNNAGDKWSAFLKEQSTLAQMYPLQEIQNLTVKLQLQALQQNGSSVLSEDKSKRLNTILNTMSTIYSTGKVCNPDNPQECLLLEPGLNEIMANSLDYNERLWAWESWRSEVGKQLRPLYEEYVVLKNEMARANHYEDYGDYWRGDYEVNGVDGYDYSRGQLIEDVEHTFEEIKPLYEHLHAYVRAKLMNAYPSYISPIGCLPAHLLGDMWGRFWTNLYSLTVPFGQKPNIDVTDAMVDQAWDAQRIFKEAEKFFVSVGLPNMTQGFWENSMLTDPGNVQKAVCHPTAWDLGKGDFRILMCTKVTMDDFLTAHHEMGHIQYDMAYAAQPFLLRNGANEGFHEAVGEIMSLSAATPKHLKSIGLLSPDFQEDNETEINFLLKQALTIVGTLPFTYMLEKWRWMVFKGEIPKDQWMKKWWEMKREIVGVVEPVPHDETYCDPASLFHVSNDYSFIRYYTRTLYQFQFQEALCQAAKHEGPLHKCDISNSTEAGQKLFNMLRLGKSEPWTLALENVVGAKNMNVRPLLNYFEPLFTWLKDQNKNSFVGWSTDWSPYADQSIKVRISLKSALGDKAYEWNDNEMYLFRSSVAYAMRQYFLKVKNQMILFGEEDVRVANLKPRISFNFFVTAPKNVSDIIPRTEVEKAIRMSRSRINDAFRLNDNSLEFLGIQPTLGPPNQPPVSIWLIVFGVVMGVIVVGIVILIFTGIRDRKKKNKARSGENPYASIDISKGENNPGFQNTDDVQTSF

Turning to `Brc1c(Br)c(Br)c2[nH]nnc2c1Br` [TETRABROMOBENZOTRIAZOLE], the IC50 is 4 µM in experiment [1] and 14.6 µM in experiment [3]. In the experiment listed under Sus scrofa [2], the Activity was 61%.
For `CC(C)=CC[C@@H](O)C1=CC(=O)c2c(O)ccc(O)c2C1=O`, the Activity in the experiment listed under Sus scrofa [2] came to 92%. In addition, the CAC in the experiment filed under Sus scrofa [4] came out at 7.7 µM.
As to `Cc1c(C)c2c(c(C)c1O)CCC(C)(CCCC(C)CCCC(C)CCCC(C)C)O2` (stereo not drawn) [alpha-TOCHOPHEROL], the Activity in the experiment listed under Sus scrofa [2] was determined as 69%. In addition, the CAC in the experiment filed under Sus scrofa [4] turned out to be 1.5 µM. Besides, the midpoint of inhibition in experiment [3], the IC50, lay at 0.079 µM.
Regarding `O=C(O)c1ccc(N2C(=O)/C(=C\c3ccc(-c4ccc([N+](=O)[O-])cc4)o3)C=C2c2ccccc2)cc1`, the IC50 was 18.3 µM in experiment [1], 0.36 µM in experiment [3] and 100 µM in [5]. In addition, the Activity in the experiment listed under Sus scrofa [2] turned out to be 75%. Besides, in the experiment listed under Sus scrofa [4], the CAC stood at 6.2 µM.
Regarding `c1ccc(-c2ccc(C(c3ccccc3)n3ccnc3)cc2)cc1` (stereo unspecified) [BIFONAZOLE], in [3], the IC50 amounted to 17 µM.
With `Cc1cc(O)c2c(c1)C(=O)c1cc(O)cc(O)c1C2=O` [EMODIN], the CAC in the experiment listed under Sus scrofa [4] is 6 µM. This compound also showed an IC50 in [3] of 12.7 µM.
Turning to `Cc1cc2c(C(C)C)c(O)c(O)c(C=O)c2c(O)c1-c1c(C)cc2c(C(C)C)c(O)c(O)c(C=O)c2c1O` [GOSSYPOL], the Activity in the experiment listed under Sus scrofa [2] came to 92%. Also, the IC50 in experiment [6] was 39.8 µM; in experiment [3] it was 0.82 µM; in [5], more than 200 µM. Moreover, the CAC in the experiment filed under Sus scrofa [4] was 34 µM.
As to `Cc1c(-c2ccc(O)cc2)n(Cc2ccc(OCCN3CCCCCC3)cc2)c2ccc(O)cc12`, in the experiment listed under Sus scrofa [2], the Activity was 70%.
`O=C(O)c1cccc(CN2C(=O)/C(=C(\c3ccccc3)c3ccc(Cl)cc3)c3ccccc32)c1`: in the experiment listed under Sus scrofa [2], the Activity amounted to 22%. The figures for the IC50 in experiment [6], in experiment [3] and in experiment [5] were 35.5 µM, 24 µM and more than 200 µM, respectively. Further, in the experiment listed under Sus scrofa [4], the CAC was found to be 49 µM.
For the compound `COC(=O)C1=C(C)NC(C)=C(C(=O)OCCN2CCN(C(c3ccccc3)c3ccccc3)CC2)C1c1cccc([N+](=O)[O-])c1` (stereo unspecified) [MANIDIPINE 6300], the Activity in the experiment listed under Sus scrofa [2] was 92%. Further, the CAC in the experiment listed under Sus scrofa [4] amounted to 2.8 µM. The IC50 is 2 µM in experiment [3] and more than 100 µM in [5].
For `COc1ccc(-c2ccc3cc(C(=O)O)ccc3c2)cc1C12CC3CC(CC(C3)C1)C2`, in the experiment listed under Sus scrofa [2], the Activity came to 77%. The CAC in the experiment listed under Sus scrofa [4] worked out at 9.2 µM. Besides, in [3], the IC50 was determined as 14 µM.
On to `Oc1c(I)cc(Cl)c2cccnc12` [CLIOQUINOL], for which the Activity in the experiment filed under Sus scrofa [2] stood at 57%. In addition, the IC50 in [3] turned out to be 4.3 µM.
As to `Cc1cc(O)c2c(=O)c3c(O)cc(O)c4c5c(O)cc(O)c6c(=O)c7c(O)cc(C)c8c1c2c(c34)c(c78)c65` [HYPERICIN], in the experiment filed under Sus scrofa [2], the Activity was 83%. Further, the figures for the IC50 in [7] and in [3] were 19.3 µM and 0.15 µM, respectively. In addition, the CAC in the experiment filed under Sus scrofa [4] was determined as 0.3 µM.
Regarding `O=C1C=C2CC3(O)COc4c(ccc(O)c4O)C3=C2C=C1O` (stereo unspecified) [HEMATEIN], the Activity in the experiment filed under Sus scrofa [2] came to 24%. In the experiment filed under Sus scrofa [4], the CAC is 123 µM. For the same compound, the IC50 in experiment [3] is 7.6 µM; in [5], more than 200 µM; in [8] it was 10 µM.
For `C/C(=C\c1ccc(C(=O)O)cc1)c1ccc2c(c1)C(C)(C)CCC2(C)C`, the Activity in the experiment filed under Sus scrofa [2] was 83%. Besides, the IC50 in experiment [6] is 35.5 µM; in [3], 4.4 µM; in experiment [5], more than 200 µM. In the experiment filed under Sus scrofa [4], the CAC amounted to 5.2 µM.
Take `O=c1c(O)c(-c2cc(O)c(O)c(O)c2)oc2cc(O)cc(O)c12` [MYRICETIN]: the CAC in the experiment filed under Sus scrofa [4] came to 7.4 µM. Besides, the IC50 in [8] was found to be 10 µM.
As to `CC(C)(C)[C@H]1CC[C@H](CC2=C(O)C(=O)c3ccccc3C2=O)CC1` [BUPARVAQUONE], the Activity in the experiment listed under Sus scrofa [2] is 90%. Besides, the CAC in the experiment listed under Sus scrofa [4] was found to be 32 µM. Besides, the IC50 in [3] was determined as 8.2 µM.
As to `O=C1c2c(O)cccc2Cc2cccc(O)c21` [ANTHRALIN], the Activity in the experiment filed under Sus scrofa [2] worked out at 93%. Besides, the CAC in the experiment listed under Sus scrofa [4] came to 4.5 µM. For the same compound, in experiment [3], inhibition was half-maximal at 2.5 µM (IC50).
Turning to `COc1c2ccc(-c3ccccc3)oc-2cc(=O)c1C` [DRACORHODIN], the Activity in the experiment filed under Sus scrofa [2] was determined as 86%. In the experiment filed under Sus scrofa [4], the CAC turned out to be 22 µM. Besides, the IC50 in experiment [3] came out at 7.7 µM.
Take `COC(=O)C1=C(C)NC(C)=C(C(=O)OC(C)(C)CN(C)CCC(c2ccccc2)c2ccccc2)C1c1cccc([N+](=O)[O-])c1` (stereo unspecified) [LERCANIDIPINE]: in the experiment listed under Sus scrofa [2], the Activity was found to be 95%. Besides, in the experiment listed under Sus scrofa [4], the CAC came to 4 µM. Further, the values for the IC50 in experiment [3] and in experiment [5] were 2.2 µM and more than 200 µM, respectively.
In the case of `C[C@@H](NCCCc1cccc(C(F)(F)F)c1)c1cccc2ccccc12`, the Activity in the experiment listed under Sus scrofa [2] was determined as 81%. Further, the CAC in the experiment listed under Sus scrofa [4] is 53 µM. The results for the half-inhibitory concentration (IC50) in [9] and in [3] were 28.2 µM and 74 µM, respectively.
As to `Cc1cc(-c2ccc(/N=N/c3ccc4c(S(=O)(=O)O)cc(S(=O)(=O)O)c(N)c4c3O)c(C)c2)ccc1/N=N/c1ccc2c(S(=O)(=O)O)cc(S(=O)(=O)O)c(N)c2c1O` [EVANS BLUE], in the experiment listed under Sus scrofa [2], the Activity was 64%. In experiment [3], this compound came in with an IC50 of 0.01 µM.
